Measured values reported in ChEMBL document CHEMBL1154352, “Toll-like receptor 7 selective synthetic oligoribonucleotide agonists: synthesis and structure-activity relationship studies” (J Med Chem, 2009).
Activity calls are given as the source filed them. No cut-off for these calls is given here.

What was measured:
[1] = molecular target: T1, Toll-like receptor 8 (Homo sapiens) (UniProt Q9NR97); assay: Activation of human TLR8 expressed in HEK293XL assessed as fold induction of NF-kappaB activity at 50 ug/ml after 18 hrs by reporter gene assay relative to control
T1 sequence (whole entry): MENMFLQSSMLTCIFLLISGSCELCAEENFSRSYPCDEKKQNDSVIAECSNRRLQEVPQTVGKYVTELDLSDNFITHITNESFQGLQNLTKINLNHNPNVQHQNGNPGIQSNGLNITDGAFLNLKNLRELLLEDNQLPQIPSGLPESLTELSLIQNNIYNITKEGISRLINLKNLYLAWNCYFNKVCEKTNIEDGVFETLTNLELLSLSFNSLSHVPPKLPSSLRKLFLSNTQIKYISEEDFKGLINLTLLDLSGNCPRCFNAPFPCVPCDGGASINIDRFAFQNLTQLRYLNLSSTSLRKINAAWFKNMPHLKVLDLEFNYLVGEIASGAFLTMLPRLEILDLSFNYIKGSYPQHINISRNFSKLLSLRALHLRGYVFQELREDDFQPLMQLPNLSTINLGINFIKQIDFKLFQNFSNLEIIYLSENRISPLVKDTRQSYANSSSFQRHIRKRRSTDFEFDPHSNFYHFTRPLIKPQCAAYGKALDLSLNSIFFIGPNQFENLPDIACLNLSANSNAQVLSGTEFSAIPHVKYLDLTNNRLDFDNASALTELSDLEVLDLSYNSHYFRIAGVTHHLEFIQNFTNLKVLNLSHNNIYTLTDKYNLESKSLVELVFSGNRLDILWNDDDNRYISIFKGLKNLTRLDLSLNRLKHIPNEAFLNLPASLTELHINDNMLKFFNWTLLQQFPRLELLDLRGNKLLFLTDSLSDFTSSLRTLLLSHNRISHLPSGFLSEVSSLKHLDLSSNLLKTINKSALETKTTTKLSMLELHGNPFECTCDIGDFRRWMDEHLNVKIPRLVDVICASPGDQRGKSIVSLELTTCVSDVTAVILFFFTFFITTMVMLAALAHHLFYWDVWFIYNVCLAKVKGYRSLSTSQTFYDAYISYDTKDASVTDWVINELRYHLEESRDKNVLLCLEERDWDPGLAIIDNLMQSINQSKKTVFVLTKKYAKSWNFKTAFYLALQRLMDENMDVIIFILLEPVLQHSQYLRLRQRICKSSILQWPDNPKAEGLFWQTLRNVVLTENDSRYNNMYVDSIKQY
Method in brief: (§1)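 HEK293 cells stably expressing human TLR7 or TLR8, transiently transfected with SEAP reporter plasmid; medium replaced, SIMRA compounds added, 18 h incubation. Supernatant SEAP measured by QuantiBlue; expressed as fold increase in NF-κB activity over PBS control. Tabulated data at 50 μg/mL, representative of three independent experiments.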

Splenocyte [2] = assay: Immunomodulatory activity in C57BL/6 mouse splenocytes bearing TLR7 receptor assessed as IL6 release at 100 ug/ml after 24 hrs by ELISA; format: functional, cell-based
Method in brief: (§2)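 C57BL/6 splenocytes in RPMI 1640 with 10% FBS, penicillin/streptomycin, 2 mM L-glutamine, plated at 5 × 10^6 cells/mL; compounds in PBS added, 37 °C for 24 h. Supernatant IL-12 and IL-6 by ELISA; representative of three independent experiments.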

Splenocyte [3] = assay: Immunomodulatory activity in C57BL/6 mouse splenocytes bearing TLR7 receptor assessed as IL12 release at 100 ug/ml after 24 hrs by ELISA; format: functional, cell-based; method in brief: as §2
Homo sapiens = species on record: Homo sapiens; assay: Ratio of human TLR7 activity to human TLR8 activity
Method in brief: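 TLR7/TLR8 ratio computed from fold NF-κB (SEAP reporter) activation in HEK293 cells stably expressing human TLR7 versus TLR8, compounds at 50 μg/mL, 18 h exposure; representative of three independent experiments.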

[4] = molecular target: T2, Toll-like receptor 7 (Homo sapiens) (UniProt Q9NYK1); assay: Activation of human TLR7 expressed in HEK293XL assessed as fold induction of NF-kappaB activity at 50 ug/ml after 18 hrs by reporter gene assay relative to control; method in brief: as §1
T2 sequence (whole entry): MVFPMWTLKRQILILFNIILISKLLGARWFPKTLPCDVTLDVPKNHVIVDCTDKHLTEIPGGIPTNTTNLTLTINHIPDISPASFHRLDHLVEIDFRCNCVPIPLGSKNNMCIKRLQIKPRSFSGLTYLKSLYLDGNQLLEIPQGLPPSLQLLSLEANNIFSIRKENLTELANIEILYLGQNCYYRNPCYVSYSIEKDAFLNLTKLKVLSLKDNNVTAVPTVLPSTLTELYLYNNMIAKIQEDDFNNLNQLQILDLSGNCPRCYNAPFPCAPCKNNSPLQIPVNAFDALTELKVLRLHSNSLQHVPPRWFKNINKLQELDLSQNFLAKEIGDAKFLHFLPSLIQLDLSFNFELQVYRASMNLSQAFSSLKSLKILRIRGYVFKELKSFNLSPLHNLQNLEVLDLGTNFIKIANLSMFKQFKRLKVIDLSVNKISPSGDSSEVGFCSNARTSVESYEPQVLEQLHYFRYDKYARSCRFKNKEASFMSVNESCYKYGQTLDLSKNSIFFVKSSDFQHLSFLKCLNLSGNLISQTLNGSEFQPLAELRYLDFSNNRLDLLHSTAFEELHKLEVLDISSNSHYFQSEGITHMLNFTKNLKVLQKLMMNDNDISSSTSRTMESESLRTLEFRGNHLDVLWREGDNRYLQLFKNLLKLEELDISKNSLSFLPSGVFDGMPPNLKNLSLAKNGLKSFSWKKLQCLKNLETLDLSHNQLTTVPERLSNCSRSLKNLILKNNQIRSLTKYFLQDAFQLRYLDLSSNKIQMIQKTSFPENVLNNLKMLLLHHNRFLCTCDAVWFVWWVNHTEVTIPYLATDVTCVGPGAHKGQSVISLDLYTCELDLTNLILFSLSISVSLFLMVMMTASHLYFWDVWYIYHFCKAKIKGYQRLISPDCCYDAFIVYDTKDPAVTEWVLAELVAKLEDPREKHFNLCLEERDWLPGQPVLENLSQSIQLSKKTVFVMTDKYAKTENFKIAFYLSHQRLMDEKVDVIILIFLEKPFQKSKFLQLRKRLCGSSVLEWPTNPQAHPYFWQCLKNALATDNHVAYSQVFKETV

[5] = Metabolic stability in human serum assessed as full length product remaining after 10 mins by HPLC; format: ADME, cell-free; conditions: read-out: Stability
Method in brief: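 About 0.5 A260 units compound in 1% human serum in PBS, 37 °C; aliquot taken at 10 min, analysed by anion-exchange HPLC for percent intact full-length product.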

| fold change (FC) [1] | Activity (Splenocyte [2]) | Activity (Splenocyte [3]) | Ratio (Homo sapiens) | fold change (FC) [4] | remaining at 10 min [5] | Compound |
| --- | --- | --- | --- | --- | --- | --- |
| 0.3 | Active | Active | 21.7 | 6.5 | 83% | Nc1ccn([C@@H]2O[C@H](COP(=O)(S)O[C@H]3[C@@H](O)[C@H](n4cnc5c(N)ncnc54)O[C@@H]3COP(=O)(S)O[C@H]3[C@@H](O)[C@H](n4cnc5c(N)ncnc54)O[C@@H]3CO)[C@@H](OP(=O)(S)OC[C@H]3O[C@@H](n4ccc(=O)[nH]c4=O)[C@H](O)[C@@H]3OP(=O)(S)OC[C@H]3O[C@@H](n4ccc5c(=O)[nH]c(N)nc54)[C@H](O)[C@@H]3OP(=O)(S)OC[C@H]3O[C@@H](n4ccc(N)nc4=O)[C@H](O)[C@@H]3OP(=O)(S)OC[C@H]3O[C@@H](n4ccc5c(=O)[nH]c(N)nc54)[C@H](O)[C@@H]3OP(=O)(S)OC[C@H]3O[C@@H](n4cnc5c(N)ncnc54)[C@H](O)[C@@H]3OP(=O)(S)OC[C@H]3O[C@@H](n4ccc(N)nc4=O)[C@H](O)[C@@H]3OP(=O)(S)OC[C@H]3O[C@@H](n4ccc(=O)[nH]c4=O)[C@H](O)[C@@H]3OP(=O)(S)OC[C@H]3O[C@@H](n4ccc(=O)[nH]c4=O)[C@H](O)[C@@H]3OP(=O)(S)OCC(O)COP(=O)(S)O[C@H]3[C@@H](O)[C@H](n4ccc(=O)[nH]c4=O)O[C@@H]3COP(=O)(S)O[C@H]3[C@@H](O)[C@H](n4ccc(=O)[nH]c4=O)O[C@@H]3COP(=O)(S)O[C@H]3[C@@H](O)[C@H](n4ccc(N)nc4=O)O[C@@H]3COP(=O)(S)O[C@H]3[C@@H](O)[C@H](n4cnc5c(N)ncnc54)O[C@@H]3COP(=O)(S)O[C@H]3[C@@H](O)[C@H](n4ccc5c(=O)[nH]c(N)nc54)O[C@@H]3COP(=O)(S)O[C@H]3[C@@H](O)[C@H](n4ccc(N)nc4=O)O[C@@H]3COP(=O)(S)O[C@H]3[C@@H](O)[C@H](n4ccc5c(=O)[nH]c(N)nc54)O[C@@H]3COP(=O)(S)O[C@H]3[C@@H](O)[C@H](n4ccc(=O)[nH]c4=O)O[C@@H]3COP(=O)(S)O[C@H]3[C@@H](O)[C@H](n4ccc(N)nc4=O)O[C@@H]3COP(=O)(S)O[C@H]3[C@@H](O)[C@H](n4cnc5c(N)ncnc54)O[C@@H]3COP(=O)(S)O[C@H]3[C@@H](O)[C@H](n4cnc5c(N)ncnc54)O[C@@H]3CO)[C@H]2O)c(=O)n1 (some centres not stated) |
| 4.6 | Active | Active | 4 | 18.4 | 86% | Nc1ccn([C@@H]2O[C@H](COP(=O)(S)O[C@H]3[C@@H](O)[C@H](n4cnc5c(N)ncnc54)O[C@@H]3COP(=O)(S)O[C@H]3[C@@H](O)[C@H](n4ccc5c(=O)[nH]c(N)nc54)O[C@@H]3COP(=O)(S)O[C@H]3[C@@H](O)[C@H](n4ccc(=O)[nH]c4=O)O[C@@H]3CO)[C@@H](OP(=O)(S)OC[C@H]3O[C@@H](n4ccc5c(=O)[nH]c(N)nc54)[C@H](O)[C@@H]3OP(=O)(S)OC[C@H]3O[C@@H](n4cnc5c(N)ncnc54)[C@H](O)[C@@H]3OC[C@H]3O[C@@H](n4ccc(=O)[nH]c4=O)[C@H](O)[C@@H]3OP(=O)(S)ON[C@H]3O[C@@H](n4ccc5c(=O)[nH]c(N)nc54)[C@H](O)[C@@H]3OP(=O)(S)OC[C@H]3O[C@@H](n4cnc5c(N)ncnc54)[C@H](O)[C@@H]3OP(=O)(S)OC[C@H]3O[C@@H](n4ccc(=O)[nH]c4=O)[C@H](O)[C@@H]3OP(=O)(S)OC[C@H]3O[C@@H](n4ccc(=O)[nH]c4=O)[C@H](O)[C@@H]3OP(=O)(S)OCC(O)COP(=O)(S)O[C@H]3[C@@H](O)[C@H](n4ccc(=O)[nH]c4=O)O[C@@H]3COP(=O)(S)O[C@H]3[C@@H](O)[C@H](n4ccc(=O)[nH]c4=O)O[C@@H]3COP(=O)(S)O[C@H]3[C@@H](O)[C@H](n4cnc5c(N)ncnc54)O[C@@H]3COP(=O)(S)O[C@H]3[C@@H](O)[C@H](n4ccc5c(=O)[nH]c(N)nc54)O[C@@H]3NOP(=O)(S)O[C@H]3[C@@H](O)[C@H](n4ccc(=O)[nH]c4=O)O[C@@H]3CO[C@H]3[C@@H](O)[C@H](n4cnc5c(N)ncnc54)O[C@@H]3COP(=O)(S)O[C@H]3[C@@H](O)[C@H](n4ccc5c(=O)[nH]c(N)nc54)O[C@@H]3COP(=O)(S)O[C@H]3[C@@H](O)[C@H](n4ccc(N)nc4=O)O[C@@H]3COP(=O)(S)O[C@H]3[C@@H](O)[C@H](n4cnc5c(N)ncnc54)O[C@@H]3COP(=O)(S)O[C@H]3[C@@H](O)[C@H](n4ccc5c(=O)[nH]c(N)nc54)O[C@@H]3COP(=O)(S)O[C@H]3[C@@H](O)[C@H](n4ccc(=O)[nH]c4=O)O[C@@H]3CO)[C@H]2O)c(=O)n1 (some centres not stated) |
